Measurements as given in ChEMBL document CHEMBL1275496, “In vivo pharmacodynamic target investigation for micafungin against Candida albicans and C. glabrata in a neutropenic murine candidiasis model” (Antimicrob Agents Chemother, 2008).
≈ marks a conversion by molar mass, not a printed value. *1 amine or outer side, *2 acyl side, *3 side chain or, on linkers, in order; H or OH if unused. Where a SMILES comes first, the peptide text is derived from it. Bridges are numbered along the chain shown (N, C = ends). [ ]: non-standard residue; d: D form. The star is where a group is joined. hTyr(3S-OH,4S-OH,3'-OSO3H) = N[C@H](C(=O)O)[C@H](O)[C@@H](O)c1ccc(O)c(OS(=O)(=O)O)c1; Orn(4R-OH,5R-OH) = O=C([C@H](C[C@@H](O)[C@@H](O)N[*:3])N[*:1])[*:2]; Pro(3S-OH,4S-Me) = C[C@H]1CN[C@H](C(=O)O)[C@H]1O; X1 = CCCCCOc1ccc(-c2cc(-c3ccc(C(=O)*)cc3)no2)cc1; Gln(3R-OH) = NC(=O)C[C@@H](O)[C@H](N)C(=O)O; Hyp = O=C(O)[C@@H]1C[C@@H](O)CN1

Columns and labels:
[1] = Ratio of AUC in ICR/Swiss neutropenic mouse at static dose of 2.84 mg/kg, ip after 24 hrs to MIC for Candida albicans isolate K1; format: functional; conditions: route intraperitoneal
[2] = Ratio of AUC in ICR/Swiss neutropenic mouse at 1-Log kill dose of 3.77 mg/kg, ip after 24 hrs to MIC for Candida glabrata isolate 35315; format: functional; conditions: route intraperitoneal
[3] = Ratio of AUC in ICR/Swiss neutropenic mouse at 1-Log kill dose of 7.89 mg/kg, ip after 24 hrs to MIC for Candida glabrata isolate 33616; format: functional; conditions: route intraperitoneal
[4] = Ratio of fAUC in ICR/Swiss neutropenic mouse at 1-Log kill dose of 4.26 mg/kg, ip after 24 hrs to MIC for Candida glabrata isolate 34341; format: functional; conditions: route intraperitoneal
Homo sapiens = species: Homo sapiens; assay: fAUC in healthy human at 100 mg/day; format: ADME, organism-based; conditions: in vivo
Candida albicans [5] = assay: Antifungal activity against Candida albicans isolate 98-210 by CLSI method; format: functional
Method in brief: (§1)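 Broth microdilution MIC per CLSI M27-A2. Two endpoints were read against the drug-free control well: partial inhibition (M1, CLSI recommended) and complete inhibition (M2). Tests were run in duplicate on four separate occasions, and the value is the mean.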

Candida albicans [6] = assay: Antifungal activity against Candida albicans isolate K1 by CLSI method; format: functional; method in brief: as §1
Nakaseomyces glabratus [7] = assay: Antifungal activity against Candida glabrata isolate 5592 by CLSI method; format: functional; method in brief: as §1
[8] = Half life in Candida infected ICR/Swiss neutropenic mouse at 5 mg/kg, ip; format: ADME, organism-based; set-up: dose 5 mg/kg, route intraperitoneal; conditions: in vivo
Method in brief: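 Single intraperitoneal micafungin doses (80, 20, 5 mg/kg in 0.2 ml, 0.15 M NaCl) given to infected neutropenic mice. Serum was taken from 3 mice per time point at 1, 2, 4, 6, 8, 12, 24 and 48 h. Drug was measured by microbiologic assay with C. albicans K1 (LLOQ 0.12 μg/ml). Noncompartmental analysis; half-life by nonlinear least squares; AUC by trapezoidal rule.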

Nakaseomyces glabratus [9] = assay: Fungistatic activity against Candida glabrata isolate 570 infected in ICR/Swiss neutropenic mouse after 24 hrs; format: functional
Method in brief: (§2)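 Neutropenic female ICR/Swiss mice received cyclophosphamide sc at 150 mg/kg on day −4, 100 mg/kg on day −1 and 100 mg/kg on day +2. Mice were infected iv via the tail vein, and ip micafungin in 0.15 M NaCl started 2 h later. Six dose levels from 0.078 to 80 mg/kg/24 h were given q24h for 4 days, 3 mice per dose. Kidney CFU were counted at 96 h. The static dose was derived from a sigmoid Emax (Hill) fit.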

Nakaseomyces glabratus [10] = assay: Fungistatic activity against Candida glabrata isolate 33616 infected in ICR/Swiss neutropenic mouse after 24 hrs; format: functional; method in brief: as §2

Q: Which results are given for `CCCCCOc1ccc(-c2cc(-c3ccc(C(=O)N[C@H]4C[C@@H](O)[C@@H](O)NC(=O)[C@@H]5[C@@H](O)[C@@H](C)CN5C(=O)[C@H]([C@H](O)CC(N)=O)NC(=O)[C@H]([C@H](O)[C@@H](O)c5ccc(O)c(OS(=O)(=O)O)c5)NC(=O)[C@@H]5C[C@@H](O)CN5C(=O)[C@H]([C@@H](C)O)NC4=O)cc3)no2)cc1` [MICAFUNGIN] (X1-[Orn(4R-OH,5R-OH)]T[Hyp][hTyr(3S-OH,4S-OH,3'-OSO3H)][Gln(3R-OH)][Pro(3S-OH,4S-Me)]; lactam 1-C)?
A: RatioAUC/MIC [1]: 5200; RatioAUC/MIC [2]: 1733; RatioAUC/MIC [3]: 848; fAUC/MIC [4]: 4.9; fAUC (Homo sapiens): 0.32 mg·h/L; MIC (Candida albicans [5]): 0.03 µg/mL (≈ 0.0236 µM); MIC50 (Candida albicans [5]): 0.016 µg/mL (≈ 0.0126 µM); MIC (Candida albicans [6]): 0.03 µg/mL (≈ 0.0236 µM); MIC50 (Candida albicans [6]): 0.016 µg/mL (≈ 0.0126 µM); MIC (Nakaseomyces glabratus [7]): 0.03 µg/mL (≈ 0.0236 µM); MIC50 (Nakaseomyces glabratus [7]): 0.016 µg/mL (≈ 0.0126 µM); half-life [8]: 450 min; Activity (Nakaseomyces glabratus [9]): 3.76 mg/kg; Activity (Nakaseomyces glabratus [10]): 3.88 mg/kg
